Source: PubChem (Broad Institute)
CAL PDZ FP-1: inhibitors of human CAL PDZ peptide binding. Q9HD26. purified CAL PDZ, TMR-peptide fluorescence polarization, 1 h. inhibition, % at 24.9 µM. 300,000 compounds, 0.92% hits. AID 602252;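 active = mean inhibition of at least 30% with at least half of replicates also reaching 30%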;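 also: 0% = DMSO neutral control and 100% = excess unlabeled competitor peptide PRC23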
SR-BI uptake up: activators of SR-BI mediated HDL lipid uptake. AID 504775. activation, % at 12.5 µM. 320,000 compounds, 0.096% hits. CHO ldlA[mSR-BI] cells, DiI-HDL uptake fluorescence, 3 h; 100 = double the neutral-control signal;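 active = mean replicate activation of at least 60% and every replicate at or above 60%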;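 also: 0% = median plate neutral-control signal and 100% = twice that signal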
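Test system: SR-BI-overexpressing, LDLR-lacking CHO cells. Measured by: DiI fluorescence, bottom read. Medium: Ham's F12 with 0.5% BSA, HEPES 25 mM, pH 7.4. Timing: 3 h uptake period with compound, 37 °C.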
CAL PDZ FP-2: blocks peptide binding to human CAL PDZ domain | 330,000 compounds, 0.02% hits | purified CAL PDZ, TMR-peptide fluorescence polarization, 1 h | Q9HD26 | AID 504414 | inhibition, % at 20 µM;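 active = highest replicate inhibition of at least 40%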;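 also: plate controls were DMSO neutral control wells for no effect and unlabeled competitor peptide control wells for full effect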
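System: purified tagged CAL PDZ domain construct (CerCALP). Schedule: 1 h incubation at room temperature before polarization reading. Medium: 25 mM sodium phosphate pH 7.4, 150 mM NaCl, TCEP, IgG, Thesit. Read-out: percent inhibition from loss of millipolarization. Measured by: FP readout, S and P plane fluorescence. Probe or stimulus: fluorescent TMR peptide probe.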
dFosB act: activators of mouse delta FosB homodimer; 340,000 compounds, 0.99% hits; P13346; activation, % at 25 µM; purified delta FosB, TAMRA-CDK5 oligo fluorescence polarization; percent of positive-control signal above neutral wells; AID 493131;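 active = mean activation above about 17%, with every replicate also reaching it, limit read from the data, passing the limit was not always enough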
Target sequence (P13346 whole entry, looked up): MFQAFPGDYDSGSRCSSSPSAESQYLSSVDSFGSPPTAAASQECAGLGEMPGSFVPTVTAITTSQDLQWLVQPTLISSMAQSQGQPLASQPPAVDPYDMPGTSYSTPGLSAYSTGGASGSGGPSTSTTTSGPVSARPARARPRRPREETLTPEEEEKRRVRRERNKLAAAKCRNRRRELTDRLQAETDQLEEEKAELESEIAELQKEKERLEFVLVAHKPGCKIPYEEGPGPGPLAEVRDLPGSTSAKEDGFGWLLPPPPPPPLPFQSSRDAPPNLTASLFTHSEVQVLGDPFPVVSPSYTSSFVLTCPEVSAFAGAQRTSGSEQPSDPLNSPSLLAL
SR-BI HDL uptake: mouse SR-BI HDL lipid transfer inhibition; inhibition, % at 12.5 µM; 320,000 compounds, 0.96% hits; ldlA[mSR-BI] CHO cells, DiI-HDL uptake fluorescence, 3 h; Q61009;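 active = mean replicate inhibition of at least 70% and a set share of replicates each scoring 70 or more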;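 also: 0% = median of neutral control wells and 100% = median of positive control wells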
Active calls of the source: *; ? = inconclusive; . = no result given. This is a sample that favours compounds with a hit; in the whole collection about 2.8% have one here.

SMILES	CAL PDZ FP-1	SR-BI uptake up	CAL PDZ FP-2	dFosB act	SR-BI HDL uptake
COc1cc2c(c(OC)c1OC)-c1ccc(O)c(=O)cc1[C@@H](N)CC2	-2	7	1	-5	-7
CC1CN(O)C2CCc3nonc3C12O (centres undefined)	1	28	-1	16*	-28
Cc1nc2ccccc2c(=O)n1-c1cccnc1	-9	9	0	-1	-9
CCCCCn1c(=O)c(C(=O)NCCc2ccccc2)c(O)c2ccccc21	11	-75	-1	-12	75*
CCn1c(O)c(C=Nc2ccc(N3CCOCC3)c(Br)c2)c(=O)n(CC)c1=S	.	-25	0	24*	25
CN(C)c1ccc(/C=C/C=C/c2sc3ccccc3[n+]2C)cc1	.	-15	1	?	15
O=c1[nH]c(=S)n(-c2ccccc2)c(O)c1/C=N/N1CCCCC1c1cccnc1 (centres undefined)	-1	-3	-2	39*	3
CCCCCCn1c(O)c(/C=N/N2CCCCCC2)c(=O)[nH]c1=O	-5	151*	0	0	-151
O=[N+]([O-])c1c(Cl)c(Cl)c(Cl)c(Cl)c1Cl	.	10	0	2	-10
CCCn1c(C)c(C(=O)c2cccc3ccccc23)c2ccccc21	2	-82	1	6	82*
CCN(CC)c1ccc(/C=C/[N+](=O)[O-])cc1	3	-4	-3	-6	4
CCOP(=S)(OCC)Oc1cc(C)nc(C(C)C)n1	2	0	0	-2	0
CC(=O)O[C@@H]1CC[C@]2(C)C3CC[C@]4(C)C(=O)[C@H](O)CC4C3[C@@H](OC(C)=O)C[C@H]2C1 (some centres undefined)	78*	41	-1	8	-41
Cc1ccc(-n2c(C)nc3cc(Cl)ccc3c2=O)nc1	-2	2	-2	-6	-2
O=C(c1ccc2c(c1)OCO2)C1CCCN(CC2CCCCC2)C1 (centres undefined)	78*	18	-2	-6	-18
CCN1C(=O)C(=C/C=C/c2ccco2)C(=O)N(CC)C1=S	-14	-4	-3	57*	4
COC(=O)C1=C(c2cc3ccccc3s2)C[C@@H]2CC[C@H]1N2C(=O)NCCNC(C)=O	3	-8	-3	2	8
COc1ccc(/C=C2\C(=O)NC(=O)N(Cc3ccccc3)C2=O)c(OC)c1OC	-3	12	-2	-9	-12
O=C1NC(=O)N(c2cccc(Cl)c2)C(=O)/C1=C\c1ccc(Sc2nc3ccccc3[nH]2)o1	-1	-1	-3	49*	1
CN(CC=CCN(C)P(=S)(N1CC1)N1CC1)P(=S)(N1CC1)N1CC1	34*	2	-1	-3	-2
CCCCn1c(=O)c(C(=O)Nc2ccccc2C)c(O)c2ccccc21	2	-50	-1	-9	50
O=C(CN1CCCCC1)NCC(=O)Nc1ccc(Br)cc1C(=O)c1ccccc1	-7	-19	-1	-7	19
Nc1cc(Cl)c2nonc2c1[N+](=O)[O-]	0	70*	0	-1	-70
COc1cccc(-n2c(O)c(C=NCCN3CCNCC3)c(=O)[nH]c2=S)c1	1	-6	-3	-6	6
Cc1ccc(-c2nc3ccccc3c(=O)n2-c2cccc(O)c2)cc1	58*	-33	-3	-12	33
SMILES	CAL PDZ FP-1	SR-BI uptake up	CAL PDZ FP-2	dFosB act	SR-BI HDL uptake
NC(N)=Nc1ccc2[nH]c3c(c2c1)C[C@@]1(O)[C@H]2Cc4ccc(O)c5c4[C@@]1(CCN2CC1CC1)[C@H]3O5	9	-15	1	41*	15
O=C(CCN1CCOCC1)NCC(=O)Nc1ccc(Br)cc1C(=O)c1ccccc1	36*	-12	-2	-4	12
CCc1ccc(-n2c(O)c(/C=N/N3CCCCC3c3cccnc3)c(=O)[nH]c2=O)cc1 (centres undefined)	10	14	0	-6	-14
CN(C)c1ccc(NC(=O)CN2C(=O)CN=C(c3ccccc3)c3ccccc32)cc1	-4	-83	-1	-8	83*
CSc1nc2ccccc2c(=O)n1-c1cccnc1	79*	4	0	4	-4
CCN1C[C@]2(COC)CC[C@H](O)[C@@]34C5C[C@@H]6[C@@H](OC)C[C@@](O)(C5[C@H]6O)[C@](O)([C@@H](OC)C23)[C@@H]14 (some centres undefined)	3	19	0	-3	-19
